What all share (assay type): cell membranes
Test [1] addresses Delta-type opioid receptor (Homo sapiens, UniProt P41143). Nature of the test: Displacement of [3H]deltorphin-2 from human delta opioid receptor expressed in HEK293 cell membrane.
Test [2] deals with Mu-type opioid receptor (Homo sapiens) (UniProt P35372). Nature of the test: Displacement of [3H]naloxone from mu opioid receptor expressed in CHO cell membrane at 10 uM. The procedure, abridged:
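Filtration binding with recombinant human µ receptor CHO cell membranes (0.017 mg/mL) and [3H]-naloxone (0.66 nM). Buffer: 50 mM Tris, 10 mM MgCl2, 1 mM EDTA, pH 7.4. Incubated 90 min, including 60 min shaking, at ca. 23 °C. Harvested onto PEI-presoaked GF/B mats, oven-dried at 50 °C, then liquid scintillation counted.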

Test [3] deals with Kappa-type opioid receptor (Homo sapiens) (UniProt P41145). Nature of the test: Displacement of [3H]naloxone from kappa opioid receptor expressed in HEK293 cell membrane at 10 uM.

Drawing on ChEMBL document CHEMBL1157800, “Hasubanan alkaloids with delta-opioid binding affinity from the aerial parts of Stephania japonica” (J Nat Prod, 2010), this text covers IC50 and inhibition for 9 compounds.

Mu-type opioid receptor (Homo sapiens), sequence (P35372 whole entry): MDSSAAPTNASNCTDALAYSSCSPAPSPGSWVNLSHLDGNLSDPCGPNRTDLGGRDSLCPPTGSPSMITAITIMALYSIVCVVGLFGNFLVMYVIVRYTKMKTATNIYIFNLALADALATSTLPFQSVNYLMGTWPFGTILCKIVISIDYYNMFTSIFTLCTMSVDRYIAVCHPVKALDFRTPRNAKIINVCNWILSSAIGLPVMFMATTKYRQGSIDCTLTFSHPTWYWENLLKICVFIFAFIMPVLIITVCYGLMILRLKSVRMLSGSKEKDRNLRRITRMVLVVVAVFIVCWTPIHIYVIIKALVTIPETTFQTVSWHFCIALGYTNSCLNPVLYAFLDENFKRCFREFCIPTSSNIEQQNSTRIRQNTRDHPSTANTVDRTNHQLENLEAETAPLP
Delta-type opioid receptor, sequence (P41143 whole entry): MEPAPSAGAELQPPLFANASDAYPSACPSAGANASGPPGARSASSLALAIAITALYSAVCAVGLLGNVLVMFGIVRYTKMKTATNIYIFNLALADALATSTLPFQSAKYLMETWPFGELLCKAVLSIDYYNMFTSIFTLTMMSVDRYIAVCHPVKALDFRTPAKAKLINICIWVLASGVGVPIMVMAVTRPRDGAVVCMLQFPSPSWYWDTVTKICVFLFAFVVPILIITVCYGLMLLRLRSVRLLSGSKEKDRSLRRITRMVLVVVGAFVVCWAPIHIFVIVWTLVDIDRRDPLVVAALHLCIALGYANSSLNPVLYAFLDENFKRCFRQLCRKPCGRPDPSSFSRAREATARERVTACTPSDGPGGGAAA
Kappa-type opioid receptor (Homo sapiens), sequence (P41145 whole entry): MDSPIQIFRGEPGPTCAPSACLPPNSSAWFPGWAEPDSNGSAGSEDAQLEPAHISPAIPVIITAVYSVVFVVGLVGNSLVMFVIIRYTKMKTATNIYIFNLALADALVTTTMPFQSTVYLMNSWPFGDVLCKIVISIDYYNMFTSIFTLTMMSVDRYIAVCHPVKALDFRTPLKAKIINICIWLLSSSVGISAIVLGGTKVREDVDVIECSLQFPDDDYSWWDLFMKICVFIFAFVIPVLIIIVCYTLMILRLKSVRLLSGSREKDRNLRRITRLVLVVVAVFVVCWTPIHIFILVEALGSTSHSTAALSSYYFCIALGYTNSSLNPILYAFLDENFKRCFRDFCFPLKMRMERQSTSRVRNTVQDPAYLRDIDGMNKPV

`COc1ccc(/C=C/C(=O)O[C@H]2C[C@]34CCN(C)[C@@]35C[C@H](O[C@]5(OC)[C@H]2OC)c2ccc(OC)c(O)c24)cc1O` registered an IC50 in test [1] of 11.3 µM. In addition, the values for the inhibition in test [2] and in test [3] were 56% and 0%, respectively.

For the compound `COc1ccc2c(c1O)[C@@]13CC(=O)N(C)[C@@]14C[C@@H]2O[C@]4(OC)[C@@H](OC)[C@@H](OC(=O)/C=C/c1ccccc1)C3`, the IC50 in test [1] came to 5.1 µM. For the same compound, the inhibition stood at 74% in test [2] and 0% in test [3].

For `COC1=CC[C@]23CCN(C)[C@@]24C[C@H](O[C@@]14O)c1ccc(OC)c(O)c13` [PROSTEPHABYSSINE], in test [1], the concentration for half-maximal inhibition (IC50) worked out at 5.5 µM. For the same compound, the values for the inhibition in test [2] and in test [3] were 67% and 0%, respectively.

In test [1], `COC1=C(OC)[C@]23CCc4ccc(OC)c(O)c4[C@@]2(CC1=O)CC(=O)N3C` showed an IC50 of 17 µM. Moreover, the inhibition in test [2] worked out at 49%; in test [3] it was 0%.

As for `COc1ccc2c(c1O)[C@@]13CCN(C)[C@@]14C[C@@H]2O[C@]4(O)[C@@H](OC)[C@@H](O)C3` [LONGANINE], the half-inhibitory concentration (IC50) in test [1] was 0.7 µM. Also, the figures for the inhibition in test [2] and in test [3] were 68% and 0%, respectively.

In the case of `COC1=C(OC)[C@]23CCc4ccc(OC)c(O)c4[C@]2(CCN3C)CC1=O` [AKNADININE], the IC50 in test [1] worked out at 46 µM. The inhibition is 68% in test [2] and 0% in test [3].

`COc1ccc2c(c1O)[C@@]13CCN(C)[C@@]14C[C@@H]2O[C@]4(OC)[C@@H](OC)[C@@H](O)C3` came in with a half-maximal inhibitory concentration (IC50) in test [1] of 2.1 µM. Besides, the inhibition was 68% in test [2] and 0% in test [3].

In turn, `COc1ccc2c(c1O)[C@@]13CCN(C)[C@@]14C[C@@H]2O[C@]4(OC)[C@@H](O)[C@@H](OC(=O)/C=C/c1ccccc1)C3` had an IC50 in test [1] of 2.5 µM. The inhibition in test [2] was determined as 54%; in test [3], 0%.

In test [1], `COC1=C2[C@@H]3Cc4ccc(OC)c(O)c4[C@]2(CCN3)C[C@H](O)[C@@H]1O` [SINOCOCULINE] had a half-inhibitory concentration (IC50) of 37 µM. The inhibition is 54% in test [2] and 0% in test [3].
